Test [1] deals with PC-3. The test is described as follows: Cytotoxicity against human PC3 cells after 48 hrs by SRB assay. The format is functional, cell-based. The settings on record: PC-3, 48 h. Summed up: (§1)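 Cells seeded in RPMI 1640 with 5% FBS at 37 °C, 5% CO2. A time-zero plate set fixed with TCA at 24 h. Drug added, then 48 h further incubation. Cold-TCA fixation, 0.4% w/v SRB in 1% acetic acid for 10 min, acetic acid washes, dye dissolved in 10 mM Tris base, A515 read. IC50 = concentration giving 50% absorbance reduction versus untreated cells.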

A short description of test [2]: Cytotoxicity against human Hep3B cells after 48 hrs by SRB assay. The format is functional, cell-based, Hep 3B2. In short, it runs like this: as §1

The source of these data is ChEMBL document CHEMBL1146487, “New cytotoxic clerodane diterpenoids from the leaves and twigs of Casearia membranacea” (J Nat Prod, 2004).

What is called IC50 is the concentration needed to halve the response being measured. Read a low IC50 as higher potency.

Turning to `C=CC(=C)CC[C@]1(C)[C@H]2C[C@H](OC(=O)C(C)CC)C=C3[C@H](OC(C)=O)O[C@H](OC(C)=O)[C@@]32[C@H](OC(=O)c2cccnc2)C[C@@H]1C` (stereo not given in full), the IC50 in test [1] stood at 13000 nM; in test [2] it was 10800 nM.
Take `C=CC(=C)CC[C@]1(C)[C@H]2C[C@@H](OC(=O)C(C)CC)C=C3[C@H](OC(C)=O)O[C@H](OC(C)=O)[C@@]32[C@H](O)C[C@@H]1C` (relative stereo) [CASEAMEMBRIN E]: the results for the half-maximal inhibitory concentration (IC50) in test [1] and in test [2] were 2900 nM and 2600 nM, respectively.
The like results for `C=CC(=C)CC[C@]1(C)[C@H]2C[C@H](OC(=O)C(C)CC)C=C3[C@H](OC(C)=O)O[C@H](OC(C)=O)[C@@]32[C@H](O)C[C@@H]1C` (relative stereo) were, in that order, 1800 nM and 2400 nM.
The like results for `C=CC(=C)CC[C@]1(C)[C@H]2C[C@H](OC(=O)C(C)CC)C=C3[C@H](OC(=O)CCC)O[C@H](OC(C)=O)[C@@]32[C@H](O)C[C@@H]1C` (relative stereo) [CASEAMEMBRIN A] were, in that order, 1500 nM and 2300 nM.
The like results for `C=CC(=C)CC[C@]1(C)[C@H]2C[C@H](OC(=O)C(C)CC)C=C3[C@H](OC)O[C@H](OC(C)=O)[C@@]32[C@H](O)C[C@@H]1C` (relative stereo) [CASEAMEMBRIN B] were, in that order, 22200 nM and 18000 nM.
With `CC(=O)O[C@H]1C(=O)[C@@]2(C)[C@H]([C@H](OC(=O)c3ccccc3)[C@]3(O)C[C@H](OC(=O)[C@H](O)[C@@H](NC(=O)c4ccccc4)c4ccccc4)C(C)=C1C3(C)C)[C@]1(OC(C)=O)CO[C@@H]1C[C@@H]2O` [PACLITAXEL], the results for the IC50 in test [1] and in test [2] were 16 nM and 31 nM, respectively.
With `C=CC(=C)CC[C@]1(C)[C@H]2C[C@H](OC(=O)C(C)CC)C=C3[C@H](OC(=O)CCC)O[C@H](OC(C)=O)[C@@]32[C@H](OC(C)=O)[C@H](OC(C)=O)[C@@H]1C` (stereo not given in full), the IC50 in test [1] was determined as 12800 nM; in test [2], 16800 nM.
The like results for `C=CC(=C)CC[C@]1(C)[C@H]2C[C@H](OC(=O)C(C)CC)C=C3[C@H](OC(=O)CCC)O[C@H](OC(C)=O)[C@@]32[C@H](O)[C@H](OC(C)=O)[C@@H]1C` (relative stereo) [CASEAMEMBRIN D] were, in that order, 2400 nM and 1900 nM.
The like results for `C=CC(=C)CC[C@]1(C)[C@H]2C[C@H](OC(=O)C(C)CC)C=C(C=O)[C@@]2(C=O)[C@H](O)C[C@@H]1C` (relative stereo) [CASEAMEMBRIN F] were, in that order, 3000 nM and 14700 nM.
The like results for `C=CC(=C)CC[C@]1(C)[C@H]2C[C@H](OC(=O)C(C)CC)C=C3[C@H](OC(=O)CCC)O[C@H](OC(C)=O)[C@@]32[C@H](O)[C@H](O)[C@@H]1C` (relative stereo) [CASEAMEMBRIN C] were, in that order, 600 nM and 800 nM.
